Measurements as given in ChEMBL document CHEMBL1124417, “Synthesis and hypertensive activity of neuropeptide Y fragments and analogues with modified N- or C-termini or D-substitutions” (1989).

Columns and labels:
[1] = Relative potency measured as ratio of ED50 of NPY to ED50 of analogue; format: functional
[2] = test system: Rattus norvegicus; assay: Mean arterial pressure was measured in conscious rats after intra arterial administration at 400 ug/kg dosage.; format: functional, Artery
In short: (§1)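 Conscious male Sprague-Dawley rats (240-280 g), catheterised under pentobarbital (40 mg/kg), ≥2 h recovery. Saline peptide solutions as intraarterial 100-µL bolus. MAP via pressure transducer, computed as [[…] + diastolic]. ΔMAP = value at 1 min minus mean pretreatment saline zero values (n = 4). Means ± SEM, n ≥ 3.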

[3] = test system: Rattus norvegicus; assay: Hypertensive potency in conscious rats after intra arterial administration.; format: functional
In short: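 Male Sprague-Dawley rats (240-280 g), conscious; catheters placed under pentobarbital anaesthesia (40 mg/kg) with ≥2 h recovery. Peptides in saline given intraarterially as 100-µL bolus. ΔMAP = posttreatment minus mean pretreatment saline zero values (n = 4).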

[4] = test system: Rattus norvegicus; assay: Mean arterial pressure was measured in conscious rats after intra arterial administration at 40 ug/kg dosage.; format: functional, Artery; in short: as §1

Compound	Ratio [1]	Delta MAP [2]	ED50 [3] [mg/kg]	Delta MAP [4]
CC[C@H](C)[C@H](NC(=O)[C@H](Cc1ccc(O)cc1)NC(=O)[C@H](Cc1c[nH]cn1)NC(=O)[C@H](CCCN=C(N)N)NC(=O)[C@H](CC(C)C)NC(=O)[C@H](C)NC(=O)[C@H](CO)NC(=O)[C@H](Cc1ccc(O)cc1)NC(=O)[C@H](Cc1ccc(O)cc1)NC(=O)[C@H](CCCN=C(N)N)NC(=O)[C@H](C)NC(=O)[C@H](CC(C)C)NC(=O)[C@H](CC(=O)O)NC(=O)[C@H](CCC(=O)O)NC(=O)[C@H](C)NC(=O)[C@@H]1CCCN1C(=O)[C@H](C)NC(=O)[C@H](CC(=O)O)NC(=O)[C@H](CCC(=O)O)NC(=O)[C@H](C)NC(=O)[C@@H]1CCCN1C(=O)[C@H](CC(N)=O)NC(=O)[C@H](CC(=O)O)NC(=O)[C@@H]1CCCN1C(=O)[C@H](CCCCN)NC(=O)[C@H](CO)NC(=O)[C@@H]1CCCN1C(=O)[C@@H](N)Cc1ccc(O)cc1)C(=O)N[C@@H](CC(N)=O)C(=O)N[C@@H](CC(C)C)C(=O)N[C@H](C(=O)N[C@H](C(=O)N[C@@H](CCCN=C(N)N)C(=O)N[C@@H](CCC(N)=O)C(=O)N[C@@H](CCCN=C(N)N)C(=O)O)[C@@H](C)O)[C@@H](C)CC	0.7	–	–	–
H-YPSKPDNPGEDAPA-OH	–	<5	> 0.4	<5
CC[C@H](C)[C@H](NC(=O)[C@H](Cc1ccc(O)cc1)NC(=O)[C@@H](N)Cc1c[nH]cn1)C(=O)N[C@@H](CC(N)=O)C(=O)N[C@@H](CC(C)C)C(=O)N[C@H](C(=O)N[C@H](C(=O)N[C@@H](CCCN=C(N)N)C(=O)N[C@@H](CCC(N)=O)C(=O)N[C@@H](CCCN=C(N)N)C(=O)N[C@@H](Cc1ccc(O)cc1)C(N)=O)[C@@H](C)O)[C@@H](C)CC	–	7	> 0.4	<5
